In ChEMBL document CHEMBL4402525, “Potential Tools for Eradicating HIV Reservoirs in the Brain: Development of Trojan Horse Prodrugs for the Inhibition of P-Glycoprotein with Anti-HIV-1 Activity” (J Med Chem, 2020):
Activity calls are given as the source filed them. The rule behind the calls is not given here.

What was measured:
[1] = system: Human immunodeficiency virus 1; experiment: Antiviral activity against HIV1 LAI infected in human 12D7 cells overexpressing p-gp assessed as reduction in P24 level at 0.08 to 1.25 uM incubated for 3 days followed by replacement of fresh medium containing compound and measured after 3 days by ELISA; format: functional, organism-based; conditions: M:B_Lai
Summary of the method: (§1)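 12D7 CD4+ T cells in log phase, resuspended at 1 million/mL, infected 4 h with 500 TCID50 HIV-1 LAI, washed three times, plated at 75 000 cells/mL; compound added at 0.05% DMSO in RPMI 1640 with 10% FBS, L-glutamine and penicillin/streptomycin; medium with same compound level renewed day 3; day-6 supernatant p24 (gag) quantified by ELISA; duplicate runs.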

[2] = system: Human immunodeficiency virus 1; experiment: Antiviral activity against HIV1 LAI infected in human 12D7 cells overexpressing p-gp assessed as reduction in P24 level at 1:1 ratio of test compound to abacavir incubated for 3 days followed by followed by replacement of fresh medium containing compound and measured after 3 days by ELISA; format: functional, organism-based; conditions: M:B_Lai; summary of the method: as §1
[3] = Produrg conversion in pH 7.4 PBS/30% methanol assessed as DTT-mediated abacavir formation by measuring half life at 4 uM in presence of 250 mM DTT by UPLC-MS analysis; format: ADME; conditions: buffer, pH 7.4, 4 µM
Summary of the method: (§2)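 Heterodimer at 4 μM was incubated at 37 °C with 250 mM DTT or 10 mM GSH. The solvent was degassed 30% methanol/PBS (pH ~ 7.4) containing 5 μM quinine as internal standard. Reductant-triggered release of the monomeric drugs was followed over time and given as t1/2.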

[4] = Stability of compound in RPMI medium at 100 uM after 1 week by UPLC-MS analysis; format: physicochemical; conditions: read-out: Stability
Summary of the method: (§3)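 Heterodimer at 100 μM was held at 37 °C in 12D7 cell medium with 1% DMSO. The medium was RPMI 1640 with penicillin/streptomycin, 5 mM L-glutamine and 10% FBS. Every 24 h an aliquot was quenched 1:1 with ice-cold acetonitrile containing 1.0 mM 4-methoxybenzyl alcohol, then centrifuged. Supernatant was run on C8 RP-HPLC (0.05% TFA, 15–75% acetonitrile over 30 min, UV 254 nm), in duplicate.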

[5] = Produrg conversion in pH 7.4 PBS/30% methanol assessed as DTT-mediated nelfinavir formation by measuring half life at 4 uM in presence of 250 mM DTT by UPLC-MS analysis; format: ADME; conditions: buffer, pH 7.4, 4 µM; summary of the method: as §2
[6] = Produrg conversion in pH 7.4 PBS/30% methanol assessed as GSH-mediated nelfinavir formation by measuring half life at 4 uM in presence of 10 mM GSH by UPLC-MS analysis; format: ADME; conditions: pH 7.4, 4 µM; summary of the method: as §2
[7] = Stability of compound in PBS after 1 week by UPLC-MS analysis; format: physicochemical; conditions: read-out: Stability
[8] = Produrg conversion in pH 7.4 PBS/30% methanol assessed as GSH-mediated abacavir formation by measuring half life at 4 uM in presence of 10 mM GSH by UPLC-MS analysis; format: ADME; conditions: pH 7.4, 4 µM; summary of the method: as §2
P-gp (ABCB1) [9] = biological target: T1, P-gp (ABCB1) (Homo sapiens, UniProt P08183); experiment: Inhibition of P-gp in human 12D7-MDR cells up to 500 uM using calcein-AM as substrate after 30 mins by flow cytometric analysis relative to control; conditions: probe calcein-AM
P-gp (ABCB1) [10] = biological target: T1, P-gp (ABCB1); experiment: Inhibition of P-gp in human 12D7-MDR cells up to 500 uM using NBD-Aba as substrate after 30 mins by flow cytometric analysis relative to control; conditions: probe NBD-Aba
[11] = Stability of compound in RPMI medium at 100 uM after 3 days by UPLC-MS analysis; format: physicochemical; conditions: read-out: Stability; summary of the method: as §3
[12] = Produrg conversion in pH 7.4 PBS/30% methanol assessed as DTT-mediated darunavir formation by measuring half life at 4 uM in presence of 250 mM DTT by UPLC-MS analysis; format: ADME; conditions: buffer, pH 7.4, 4 µM; summary of the method: as §2
[13] = Produrg conversion in pH 7.4 PBS/30% methanol assessed as GSH-mediated darunavir formation by measuring half life at 4 uM in presence of 10 mM GSH by UPLC-MS analysis; format: ADME; conditions: pH 7.4, 4 µM; summary of the method: as §2
[14] = Stability of compound in PBS after 3 days by UPLC-MS analysis; format: physicochemical; conditions: read-out: Stability

T1 sequence (P08183 whole entry): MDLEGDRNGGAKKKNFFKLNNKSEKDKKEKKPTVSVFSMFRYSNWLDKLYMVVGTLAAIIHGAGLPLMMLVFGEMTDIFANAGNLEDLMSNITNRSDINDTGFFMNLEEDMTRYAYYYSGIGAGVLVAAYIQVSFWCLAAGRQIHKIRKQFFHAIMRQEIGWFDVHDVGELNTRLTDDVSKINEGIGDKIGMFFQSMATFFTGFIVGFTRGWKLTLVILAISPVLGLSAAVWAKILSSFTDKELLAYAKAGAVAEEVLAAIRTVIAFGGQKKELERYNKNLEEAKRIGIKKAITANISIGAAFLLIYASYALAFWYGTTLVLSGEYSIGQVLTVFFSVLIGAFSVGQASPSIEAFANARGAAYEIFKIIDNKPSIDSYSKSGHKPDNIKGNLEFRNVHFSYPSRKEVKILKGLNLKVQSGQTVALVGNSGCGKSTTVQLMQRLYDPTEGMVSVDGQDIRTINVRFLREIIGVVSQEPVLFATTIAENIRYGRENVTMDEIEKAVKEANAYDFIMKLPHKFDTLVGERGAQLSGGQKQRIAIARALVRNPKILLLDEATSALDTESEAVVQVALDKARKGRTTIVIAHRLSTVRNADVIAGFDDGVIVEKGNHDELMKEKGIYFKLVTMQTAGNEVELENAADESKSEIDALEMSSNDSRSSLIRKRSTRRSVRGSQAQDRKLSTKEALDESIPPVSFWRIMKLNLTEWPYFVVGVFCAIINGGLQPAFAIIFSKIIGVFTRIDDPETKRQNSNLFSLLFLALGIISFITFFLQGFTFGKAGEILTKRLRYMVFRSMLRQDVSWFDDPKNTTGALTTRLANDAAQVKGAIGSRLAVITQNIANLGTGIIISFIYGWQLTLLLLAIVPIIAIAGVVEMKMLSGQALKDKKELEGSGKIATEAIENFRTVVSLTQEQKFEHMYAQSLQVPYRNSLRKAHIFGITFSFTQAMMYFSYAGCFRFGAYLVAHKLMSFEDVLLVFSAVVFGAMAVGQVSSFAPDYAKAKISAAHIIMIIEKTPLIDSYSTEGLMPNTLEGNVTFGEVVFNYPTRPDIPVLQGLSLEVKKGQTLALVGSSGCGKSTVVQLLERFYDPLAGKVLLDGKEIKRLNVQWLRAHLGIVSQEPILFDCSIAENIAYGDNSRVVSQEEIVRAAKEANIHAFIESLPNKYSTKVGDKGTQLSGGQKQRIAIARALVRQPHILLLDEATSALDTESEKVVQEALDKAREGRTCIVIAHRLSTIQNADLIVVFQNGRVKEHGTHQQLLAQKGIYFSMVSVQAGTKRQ

SMILES	Activity [1]	Activity [2]	t1/2 [3] [h]	t1/2 [8] [h]	also measured
Cc1c(O)cccc1C(=O)N[C@@H](CSc1ccccc1)[C@H](O)CN1C[C@H]2CCCC[C@H]2C[C@H]1C(=O)NC(C)(C)C	Active	Active	–	–	–
Cc1c(OC(=O)CCCSSCCCC(=O)OC[C@@H]2C=C[C@H](n3cnc4c(NC5CC5)nc(N)nc43)C2)cccc1C(=O)N[C@@H](CSc1ccccc1)[C@H](O)CN1C[C@H]2CCCC[C@H]2C[C@H]1C(=O)NC(C)(C)C	Active	–	31.8	29.4	remaining at 168 h, 100 µM [4]: > 95%; t1/2 [5]: 1.2 h; t1/2 [6]: 10.3 h; remaining at 168 h [7]: > 95%
Nc1nc(NC2CC2)c2ncn([C@H]3C=C[C@@H](CO)C3)c2n1 [ABACAVIR]	Active	–	–	–	inhibition at 0.5 h (P-gp (ABCB1) [9]): < 10%; inhibition at 0.5 h (P-gp (ABCB1) [10]): < 10%
CC(C)CN(C[C@@H](OC(=O)CCCSSCCCC(=O)OC[C@@H]1C=C[C@H](n2cnc3c(NC4CC4)nc(N)nc32)C1)[C@H](Cc1ccccc1)NC(=O)O[C@H]1CO[C@H]2OCC[C@H]21)S(=O)(=O)c1ccc(N)cc1	Active	–	34.5	21.6	remaining at 72 h, 100 µM [11]: > 95%; t1/2 [12]: 21.3 h; t1/2 [13]: 36.3 h; remaining at 72 h [14]: > 95%
CC(C)CN(C[C@@H](O)[C@H](Cc1ccccc1)NC(=O)O[C@H]1CO[C@H]2OCC[C@H]21)S(=O)(=O)c1ccc(N)cc1	Active	Active	–	–	–
